Assay results from ChEMBL document CHEMBL1146451, “Spirostanol and furostanol glycosides from the fresh tubers of Polianthes tuberosa” (J Nat Prod, 2004).
≈ marks a conversion by molar mass, not a printed value.

system: HeLa; assay: Cytotoxicity against human HeLa cells after 72 hrs by MTT assay; assay type: functional, cell-based
Method in brief: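 HeLa cells seeded at 2 × 10^4 cells/mL in RPMI 1640, preincubated 12 h at 37 °C in 5% CO2/air. Samples added in DMSO to final 25, 20, 15, 10, 5, 2.5, 1.25, 0.80 µg/mL; DMSO alone in control wells.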

| SMILES | IC50 [mg/L] |
| --- | --- |
| C[C@@H]1CC[C@@]2(OC1)O[C@H]1C[C@H]3[C@@H]4CC[C@H]5C[C@@H](O[C@@H]6O[C@H](CO)[C@H](O[C@@H]7O[C@H](CO)[C@@H](O)[C@H](O)[C@H]7O[C@@H]7O[C@H](CO)[C@@H](O)[C@H](O)[C@H]7O)[C@H](O)[C@H]6O)CC[C@]5(C)[C@H]4CC(=O)[C@]3(C)[C@H]1[C@@H]2C | 8.61 (≈ 9.39 µM) |
| C[C@@H]1CC[C@@]2(OC1)O[C@H]1C[C@H]3[C@@H]4C[C@H](O)[C@H]5C[C@@H](O[C@@H]6O[C@H](CO)[C@H](O[C@@H]7O[C@H](CO)[C@@H](O)[C@H](O[C@@H]8OC[C@@H](O)[C@H](O)[C@H]8O)[C@H]7O[C@@H]7O[C@H](CO)[C@@H](O)[C@H](O[C@@H]8OC[C@@H](O)[C@H](O)[C@H]8O)[C@H]7O)[C@H](O)[C@H]6O)CC[C@]5(C)[C@H]4CC[C@]3(C)[C@H]1[C@@H]2C | 7.5 (≈ 6.34 µM) |
| C[C@H](CC[C@@]1(O)O[C@H]2C[C@H]3[C@@H]4CC[C@H]5C[C@@H](O[C@@H]6O[C@H](CO)[C@H](O[C@@H]7O[C@H](CO)[C@@H](O)[C@H](O[C@@H]8OC[C@@H](O)[C@H](O)[C@H]8O)[C@H]7O[C@@H]7O[C@H](CO)[C@@H](O)[C@H](O)[C@H]7O)[C@H](O)[C@H]6O)CC[C@]5(C)[C@H]4CC[C@]3(C)[C@H]2[C@@H]1C)CO[C@@H]1O[C@H](CO)[C@@H](O)[C@H](O)[C@H]1O | 18.8 (≈ 15.5 µM) |
| C[C@@H]1CC[C@@]2(OC1)O[C@H]1C[C@H]3[C@@H]4CC[C@H]5C[C@@H](O[C@@H]6O[C@H](CO)[C@H](O[C@@H]7O[C@H](CO)[C@@H](O)[C@H](O[C@@H]8OC[C@@H](O)[C@H](O)[C@H]8O)[C@H]7O[C@@H]7O[C@H](CO)[C@@H](O)[C@H](O[C@@H]8OC[C@@H](O)[C@H](O)[C@H]8O)[C@H]7O)[C@H](O)[C@H]6O)CC[C@]5(C)[C@H]4CC[C@]3(C)[C@H]1[C@@H]2C | 7.2 (≈ 6.17 µM) |
| C[C@@H]1CC[C@@]2(OC1)O[C@H]1C[C@H]3[C@@H]4CC[C@H]5C[C@@H](O[C@@H]6O[C@H](CO)[C@H](O[C@@H]7O[C@H](CO)[C@@H](O)[C@H](O[C@@H]8OC[C@@H](O)[C@H](O)[C@H]8O)[C@H]7O[C@@H]7O[C@H](CO)[C@@H](O)[C@H](O[C@@H]8OC[C@@H](O)[C@H](O)[C@H]8O)[C@H]7O)[C@H](O)[C@H]6O)CC[C@]5(C)[C@H]4CC(=O)[C@]3(C)[C@H]1[C@@H]2C | 4.02 (≈ 3.4 µM) |
| C[C@@H]1CC[C@@]2(OC1)O[C@H]1C[C@H]3[C@@H]4CC[C@H]5C[C@@H](O[C@@H]6O[C@H](CO)[C@H](O[C@@H]7O[C@H](CO)[C@@H](O)[C@H](O[C@@H]8OC[C@@H](O)[C@H](O)[C@H]8O)[C@H]7O[C@@H]7O[C@H](CO)[C@@H](O)[C@H](O)[C@H]7O)[C@H](O)[C@H]6O)CC[C@]5(C)[C@H]4CC(=O)[C@]3(C)[C@H]1[C@@H]2C | 8.17 (≈ 7.79 µM) |
| C[C@@H]1CC[C@@]2(OC1)O[C@H]1C[C@H]3[C@@H]4CC[C@H]5C[C@@H](O[C@@H]6O[C@H](CO)[C@H](O[C@@H]7O[C@H](CO)[C@@H](O)[C@H](O[C@@H]8O[C@H](CO)[C@@H](O)[C@H](O)[C@H]8O)[C@H]7O[C@@H]7O[C@H](CO)[C@@H](O)[C@H](O[C@@H]8OC[C@@H](O)[C@H](O)[C@H]8O)[C@H]7O)[C@H](O)[C@H]6O)CC[C@]5(C)[C@H]4CC(=O)[C@]3(C)[C@H]1[C@@H]2C [AGAMENOSIDE F] | 5.1 (≈ 4.21 µM) |
| C[C@@H]1CC[C@@]2(OC1)O[C@H]1C[C@H]3[C@@H]4CC[C@H]5C[C@@H](O[C@@H]6O[C@H](CO)[C@H](O[C@@H]7O[C@H](CO)[C@@H](O)[C@H](O[C@@H]8O[C@H](CO)[C@@H](O)[C@H](O)[C@H]8O)[C@H]7O[C@@H]7O[C@H](CO)[C@@H](O)[C@H](O[C@@H]8OC[C@@H](O)[C@H](O)[C@H]8O)[C@H]7O)[C@H](O)[C@H]6O)CC[C@]5(C)[C@H]4CC[C@]3(C)[C@H]1[C@@H]2C [POLIANTHOSIDE B] | > 20 |
| C[C@@H]1CC[C@@]2(OC1)O[C@H]1C[C@H]3[C@@H]4CC[C@H]5C[C@@H](O[C@@H]6O[C@H](CO)[C@H](O[C@@H]7O[C@H](CO)[C@@H](O)[C@H](O[C@@H]8O[C@H](CO)[C@@H](O)[C@H](O)[C@H]8O)[C@H]7O[C@@H]7O[C@H](CO)[C@@H](O)[C@H](O[C@@H]8O[C@H](CO)[C@@H](O)[C@H](O)[C@H]8O)[C@H]7O)[C@H](O)[C@H]6O)CC[C@]5(C)[C@H]4CC[C@]3(C)[C@H]1[C@@H]2C [POLIANTHOSIDE C] | > 20 |
| C[C@H](CC[C@@]1(O)O[C@H]2C[C@H]3[C@@H]4CC[C@H]5C[C@@H](O[C@@H]6O[C@H](CO)[C@H](O[C@@H]7O[C@H](CO)[C@@H](O)[C@H](O[C@@H]8OC[C@@H](O)[C@H](O)[C@H]8O)[C@H]7O[C@@H]7O[C@H](CO)[C@@H](O)[C@H](O)[C@H]7O)[C@H](O)[C@H]6O)CC[C@]5(C)[C@H]4CC(=O)[C@]3(C)[C@H]2[C@@H]1C)CO[C@@H]1O[C@H](CO)[C@@H](O)[C@H](O)[C@H]1O [POLIANTHOSIDE D] | 7.86 (≈ 6.39 µM) |
| C[C@H](CC[C@@]1(O)O[C@H]2C[C@H]3[C@@H]4CC[C@H]5C[C@@H](O[C@@H]6O[C@H](CO)[C@H](O[C@@H]7O[C@H](CO)[C@@H](O)[C@H](O[C@@H]8OC[C@@H](O)[C@H](O)[C@H]8O)[C@H]7O[C@@H]7O[C@H](CO)[C@@H](O)[C@H](O[C@@H]8OC[C@@H](O)[C@H](O)[C@H]8O)[C@H]7O)[C@H](O)[C@H]6O)CC[C@]5(C)[C@H]4CC(=O)[C@]3(C)[C@H]2[C@@H]1C)CO[C@@H]1O[C@H](CO)[C@@H](O)[C@H](O)[C@H]1O [POLIANTHOSIDE E] | 5.21 (≈ 3.83 µM) |
| C[C@H](CC[C@@]1(O)O[C@H]2C[C@H]3[C@@H]4CC[C@H]5C[C@@H](O[C@@H]6O[C@H](CO)[C@H](O[C@@H]7O[C@H](CO)[C@@H](O)[C@H](O[C@@H]8OC[C@@H](O)[C@H](O)[C@H]8O)[C@H]7O[C@@H]7O[C@H](CO)[C@@H](O)[C@H](O[C@@H]8OC[C@@H](O)[C@H](O)[C@H]8O)[C@H]7O)[C@H](O)[C@H]6O)CC[C@]5(C)[C@H]4CC[C@]3(C)[C@H]2[C@@H]1C)CO[C@@H]1O[C@H](CO)[C@@H](O)[C@H](O)[C@H]1O [POLIANTHOSIDE F] | 20 (≈ 14.8 µM) |
| C[C@H](CC[C@@]1(O)O[C@H]2C[C@H]3[C@@H]4CC[C@H]5C[C@@H](O[C@@H]6O[C@H](CO)[C@H](O[C@@H]7O[C@H](CO)[C@@H](O)[C@H](O[C@@H]8O[C@H](CO)[C@@H](O)[C@H](O)[C@H]8O)[C@H]7O[C@@H]7O[C@H](CO)[C@@H](O)[C@H](O[C@@H]8OC[C@@H](O)[C@H](O)[C@H]8O)[C@H]7O)[C@H](O)[C@H]6O)CC[C@]5(C)[C@H]4CC[C@]3(C)[C@H]2[C@@H]1C)CO[C@@H]1O[C@H](CO)[C@@H](O)[C@H](O)[C@H]1O [POLIANTHOSIDE G] | 5.36 (≈ 3.89 µM) |
